The whole screen tested about 370,000 compounds, of which about 1,200 (0.32%) were called active. The entries come from a sample that favours actives as a whole. A number with no mark means an inactive call.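 How the source made its calls: active means inhibition above the mean of all tested compounds plus 3 SD, set per campaign (cut at about 25% in these data); inactive means the rest.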
These compounds were tested against Tyrosyl-DNA phosphodiesterase 2 (Homo sapiens) (UniProt O95551) (assay: human TDP2 enzyme inhibitors, primary screen, biochemical, epi absorbance, recombinant enzyme (AID 720702;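 further: 0% = DMSO with enzyme and 100% = buffer with substrate but no TDP2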)). Conditions: recombinant TDP2, T5PNP hydrolysis, p-nitrophenol absorbance 415 nm; at 12.8 µM; stronger effect = higher value.
Tyrosyl-DNA phosphodiesterase 2 (Homo sapiens), sequence (O95551 whole entry, looked up): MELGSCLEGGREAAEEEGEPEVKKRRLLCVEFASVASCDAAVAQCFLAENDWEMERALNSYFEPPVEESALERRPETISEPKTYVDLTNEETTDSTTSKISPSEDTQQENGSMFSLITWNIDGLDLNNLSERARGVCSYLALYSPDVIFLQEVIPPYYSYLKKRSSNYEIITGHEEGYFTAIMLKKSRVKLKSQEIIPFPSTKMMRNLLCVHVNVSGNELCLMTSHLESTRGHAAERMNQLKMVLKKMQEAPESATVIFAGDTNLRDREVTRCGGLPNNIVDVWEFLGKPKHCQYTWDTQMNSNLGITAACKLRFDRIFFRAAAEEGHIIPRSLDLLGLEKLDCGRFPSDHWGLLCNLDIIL
Outline: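 Assay system: Recombinant human TDP2 | Quantity: 120 nM TDP2 per well | Incubation: 2 h at 37 °C | Signal: Epi absorbance | Evaluation: Percent inhibition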
For `O=C(NCCCCO)C(F)(F)C(F)(F)C(F)(F)C(=O)NCCCCO`, the inhibition was -4.23%.
`COc1ccccc1CCn1cnc(-c2ccccc2)c1C(C)C` was tested, and the inhibition was -1.89%.
`CCOc1ccc(Oc2c(Cl)cnn(-c3ccc(C)cc3)c2=O)cc1` was tested, and the inhibition was -6.6%.
With `COc1ccccc1C(=O)CSc1nnc(-c2ccccn2)n1-c1ccccc1` the inhibition was -12.9%.
In the case of `C[C@H]1[C@H](NC(=O)c2cccc(N(C)C)c2)CC[C@@]23CCCN2C(=O)CCC[C@@H]13`, the inhibition is reported as -4.75%.
With `Nc1nc(O)c(CC(=O)O)s1` the inhibition was 27.2% (active).
For `COc1ccc(C2C(C#N)=C(N)Oc3n[nH]c(C)c32)cc1CN1CCN(c2ccc(F)cc2)CC1` (configuration not stated), the inhibition was 2.94%.
`COc1ccccc1C1CC(=O)n2c(nc(-c3ccccc3)c2-c2ccccc2)S1` (configuration not stated) showed an inhibition of -1.89%.
`COc1cc(/C=C/C(=O)n2cnc3ccccc32)cc(OC)c1OC` showed an inhibition of -7.12%.
In the case of `C=C(C)CNC(=O)c1ccc(OC2CCN(C(=O)COC)CC2)cc1`, the inhibition is reported as -0.83%.
In the case of `Cc1[nH][nH]c(=O)c1C(c1ccc(-c2ccc(Cl)cc2)o1)c1c(C)[nH][nH]c1=O`, the inhibition is reported as 30% (active).
`COc1cccc(OC)c1CN(C)C(=O)c1cnccc1C(F)(F)F` showed an inhibition of -13.4%.
`CC(C)c1ccc(S(=O)(=O)N2CCC3(CC2)OCCO3)cc1` gave an inhibition of 3.95%.
For `O=C(Cn1ncc2c3ccccc3n(Cc3ccccc3)c2c1=O)NCCCN1CCOCC1`, the inhibition was 12.7%.
`CCn1c(=O)n2n(c1=O)[C@@]1(C=C3CCCC[C@H]32)N=C(NC(=O)c2ccccc2)N(Cc2ccccc2)[C@H]1Cc1ccccc1` gave an inhibition of 4.32%.
In the case of `O=C(O)CCN(Cc1ccccc1)S(=O)(=O)c1c(Cl)cccc1Cl`, the inhibition is reported as 15.2%.
For `Nc1nc2n(n1)C(c1ccco1)CC(c1ccc(Cl)c(Cl)c1)N2` (configuration not stated), the inhibition was -12.1%.
For `Cc1ccc(-c2nc(CS(=O)CC(=O)N3CCN(c4ncccn4)CC3)c(C)o2)cc1` (configuration not stated), the inhibition was 0.23%.
Compound `CCC(=O)Nc1ccc2nn(-c3ccc(F)cc3)nc2c1` has an inhibition of -12.3%.
`CCOc1ccc(N(CC(=O)Nc2c(C)n(C)n(-c3ccccc3)c2=O)S(=O)(=O)c2ccc(Cl)s2)cc1` showed an inhibition of -6.34%.
Compound `O=C1Nc2ccccc2OC1CC(=O)N1CCCCCCC1` (configuration not stated) has an inhibition of 4.41%.
`CC(C)CCNC(=O)C1CCC(CNc2c(N3CCC(C)CC3)c(=O)c2=O)CC1` (configuration not stated) gave an inhibition of -1.37%.
With `Cn1nc(N)c2ncc(C(Cl)(Cl)Cl)nc21` the inhibition was 33.9% (active).
Compound `CC1=NN(C(=O)Cc2ccc(C)cc2)C(O)(c2cccnc2)C1` (configuration not stated) has an inhibition of -0.61%.
For `COc1ccc(C2CC=C(C(=O)O)C(c3ccccc3F)N2S(=O)(=O)c2ccc(C)cc2)cc1OC` (configuration not stated), the inhibition was -4.62%.
Compound `O=C(COC(=O)CCc1c[nH]c2ccccc12)Nc1cccc(Cl)c1` has an inhibition of 9.41%.
For `CC(=O)CCS(=O)(=O)c1ccc(C)c(C)c1`, the inhibition was -9.65%.
For `CCOC(=O)c1ccc(NC2Nc3cc(C)nn3S2)cc1` (configuration not stated), the inhibition was 26.6% (active).
Work on `O=C(NCCC1=CCCCC1)C1CCN(S(=O)(=O)c2ccc(Cl)s2)CC1` yielded an inhibition of 6.48%.
Work on `COC(=O)CC1CCc2cc(C)cc(C(CC(C)C)NC(=O)[C@H](CC(C)C)NC(=O)OCc3ccccc3)c2O1` (some centres not stated) yielded an inhibition of -0.76%.
In the case of `CC(C)Cn1c(N)c(C(=O)NCc2cccs2)c2nc3ccccc3nc21`, the inhibition is reported as 62.4% (active).
`O=C1C(Cl)=C(Oc2ccccc2)C(=O)c2ccccc21` gave an inhibition of 3.22%.
`NS(=O)(=O)c1cc(C(=O)OCC(=O)NNC(=O)c2ccccc2)ccc1Cl` gave an inhibition of -0.47%.
With `C[C@@H]1CN([C@@H](C)CO)C(=O)c2cccc(NC(=O)Nc3cccc4ccccc34)c2O[C@H]1CN(C)S(=O)(=O)c1ccccc1F` the inhibition was -6.81%.
With `CCOc1ccc(C(c2c(C)[nH][nH]c2=O)c2c(C)[nH][nH]c2=O)cc1OCC` the inhibition was 25.3% (active).
`O=C(NCc1ccccc1)[C@H]1CCCN1C(=O)[C@@H]1CCCN1C(=O)c1ccc(Cl)cc1Cl` gave an inhibition of -1.81%.
`O=C(C1CCCN1S(=O)(=O)c1ccccc1)N1CCc2ccccc2C1` (configuration not stated) showed an inhibition of -6.17%.
In the case of `COCCN1C=C2C(=O)C(C)(OC(=O)C3CCCC3)C(=O)C=C2C=C1c1ccsc1` (configuration not stated), the inhibition is reported as 31.4% (active).
Work on `Cc1ccccc1NC(=O)C(C)OC(=O)CCC(=O)N(CC(C)C)c1c(N)n(CC(C)C)c(=O)[nH]c1=O` (configuration not stated) yielded an inhibition of -3.56%.
`O=c1[nH][nH]c(C(F)(F)F)c1C=NCc1ccccc1Cl` was tested, and the inhibition was 4.32%.
In the case of `COc1ccccc1CN1CCN(C(c2ccccc2)c2ccccc2)CC1`, the inhibition is reported as 25.9% (active).
`COc1ccc(-n2c(SCC(=O)Nc3ccc4c(c3)OCCO4)nnc2-c2ccc(Cl)cc2)cc1` was tested, and the inhibition was -7.72%.
Compound `Cc1ccc2nc(-c3ccc(NC(=O)CN(C)S(=O)(=O)c4ccccc4)cc3)sc2c1` has an inhibition of -18.6%.
In the case of `CS(=O)(=O)N1CCCC(C(=O)N2CCOCC2)C1` (configuration not stated), the inhibition is reported as 7.83%.
Work on `COc1ccc(C(=O)OCCN2CCN(C3CN(Cc4cn(Cc5ccccc5F)nn4)S(=O)(=O)C3)CC2)cc1OC` (configuration not stated) yielded an inhibition of 11.2%.
In the case of `Clc1ccc(C2=CSC3=Nc4cccc5cccc(c45)N23)cc1`, the inhibition is reported as 65.8% (active).
`Cc1nc(CNc2ncnc3ccc(-c4ccc5c(c4)OCO5)cc23)cs1` showed an inhibition of 0.28%.
`COc1ccc(CCNC(=O)COc2ccc3c(c2)OCO3)cc1` was tested, and the inhibition was -6.66%.
With `COC(=O)c1ccc(C2C(Oc3ccccc3C)C(=O)N2CCc2ccc(OC)c(OC)c2)cc1` (configuration not stated) the inhibition was -12.5%.
In the case of `Cc1nn2cc(-c3ccc(Cl)cc3)cnc2c1Br`, the inhibition is reported as 4.6%.
Compound `COC(=O)C1CN(CCc2ccccc2)CCS(=O)(=O)N1Cc1ccc(F)cc1` (configuration not stated) has an inhibition of -8.99%.
Work on `CCCCNC(=O)C[C@@H]1C(=O)N(CCc2ccc(Cl)cc2)C2=CCCC[C@]21C(=O)OCC` yielded an inhibition of 8.61%.
`COc1ccc(C(=O)C(C)OC(=O)c2cccc(S(=O)(=O)Nc3c(C)n(C)n(-c4ccccc4)c3=O)c2)cc1` (configuration not stated) was tested, and the inhibition was -13.4%.
`CN(C)c1ccc(N/C=C/C(=O)C(F)(F)F)cc1` was tested, and the inhibition was 40.7% (active).
`CCCc1c(C)nc2c(Br)cccc2c1Cl` gave an inhibition of 3.31%.
In the case of `Cc1ccc(OCCCCN2CCCCC2)c(Br)c1`, the inhibition is reported as 5.22%.
With `CN(C)C(=O)N1CCN(C(=O)[C@@H](Cc2ccccc2)NC(=O)[C@H]2O[C@@H](n3ccc(N)nc3=O)[C@H](O)[C@@H]2O)CC1` the inhibition was 8.58%.

From PubChem BioAssay AID720702 (The Scripps Research Institute Molecular Screening Center, 2013)
